Assay outcomes as filed in PubChem BioAssay.
MEKK3 PB1 HTS: modulators (inhibitors or enhancers) of MEK5 binding to human MEKK3 PB1 domain; bead-based flow cytometry, Alexa488-MEK5 binding to MEKK3; actives lie on both sides; 0 = blocked by unlabeled MEK5, 100 = vehicle; binding response (% of control), % at 10 µM; Q99759; actives 1.4% (n = 290,000);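 active = binding response more than 3 SD above or below the average of its plate-row segment, actives on both sides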;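 also: Alexa488 bead fluorescence after subtracting the streptavidin-only scavenger bead signal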
MEKK2 mut-MEK5: signal of MEK5 binding to mutant human MEKK2 PB1 domain; bead flow cytometry, Alexa488-MEK5 binding to MEKK2 mutant; percent response, % at 10 µM; actives 0.35% (n = 290,000); AID 1530; in the data active = percent response above about 24%, passing the limit was not always enough
MEKK2 WT-MEK5: raises or lowers MEK5 binding to wildtype human MEKK2 PB1 domain | actives 1.1% (n = 290,000) | binding response (% of control), % at 10 µM | Q9Y2U5 | bead flow cytometry, Alexa488-MEK5 binding to MEKK2 WT; actives lie on both sides; in the data active = binding response below about 67% or above about 130%
Apaf-1 inh: human Apaf-1 inhibition | AID 489030 | inhibition, % at 20 µM | actives 0.71% (n = 330,000) | reconstituted apoptosome caspase-3 activity, DEVD-Rh110 fluorescence | O14727; active = inhibition of at least 40% at 20 µM;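 also: plate controls were DMSO wells for no effect and DEVD-CHO caspase inhibitor wells for full effect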
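Material: reconstituted apoptosome with Apaf-1, cytochrome c, caspase-9, procaspase-3, dATP; medium: pH 7.5 Hepes buffer with CHAPS, BSA, DTT; also added: cytochrome c and DEVD-Rh110 substrate; timing: 30 min plus 50 min, RT; signal: Rh110 fluorescence intensity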
Pemphigus Ab inh: blocks pemphigus antibody binding to human desmoglein-3 | DSG3-coupled beads, scFv-anti-DSG3-GFP binding, flow cytometry; stronger effect = lower value | binding (percent of control), % at 10 µM | P32926 | actives 0.48% (n = 310,000);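 active = binding more than 3 SD below its plate's average and above zero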;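 also: hits lower antibody fragment binding to DSG3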
UBC13 polyUb: human UBC13 polyubiquitination inhibition; P61088; UBC13 polyubiquitin chain formation, TR-FRET; AID 485273; inhibition, % at 20 µM; actives 0.47% (n = 330,000); in the data active = inhibition above about 45%, passing the limit was not always enough
Active calls of the source: *; . = not tested or not shown; [ ] = dose if it differs, or a comment. A selection: hits, their analogues and other compounds. The true share with any hit is near 3.2%.

SMILES	MEKK3 PB1 HTS	MEKK2 mut-MEK5	MEKK2 WT-MEK5	Apaf-1 inh	Pemphigus Ab inh	UBC13 polyUb
Nc1cc(OCC(F)(F)F)cc([N+](=O)[O-])c1	103.0	1.0	103.0	4.8	96.6	-5.5
CCN(CC(=O)NCc1cccs1)C(=O)/C=C/c1cccc(Cl)c1Cl	.	.	.	4.8	105.2	0.7
O=C1Nc2ccccc2/C1=N/N=C/c1ccc(-c2ccc([N+](=O)[O-])cc2)o1	85.0	-2.0	91.0	.	72.1*	.
COc1ccc(NC(=O)c2ccc(-c3ccccc3)cc2)cc1S(=O)(=O)N1CCOCC1	96.0	-4.0	93.0	-17.6	88.0*	8.9
CN(C)S(=O)(=O)c1ccc(N2CCCC2)c(C(=O)Nc2ccccc2OC(F)F)c1	104.0	0.0	104.0	0.1	118.3	-5.6
COc1ccc2nc(NC(=O)CSc3nnnn3C)sc2c1	100.0	-7.0	91.0	3.1	-8.1*	-13.7
CCC1CCCCN1CCCNC(=O)c1ccc2c(c1)c(C)c(C)n2C (stereo not drawn)	99.0	21.0	158.0*	25.1	123.0	8.4
Cc1cccn2c(=O)c3cc(C(=O)NC4CCCCC4)c(=N)n(Cc4ccccc4)c3nc12	97.0	-2.0	79.0	57.3*	114.9	20.0
CCn1c(SCC(=O)NC2CCCCC2)nnc1-c1ccccc1F	102.0	-2.0	100.0	4.0	97.5	5.2
COc1ccc(OC[C@@H](O)CNC(=O)c2cccc3c2C(=O)c2ccc(-c4ccc(F)cc4OCc4ccccc4)cc2S3(=O)=O)cc1	.	.	.	3.9	59.9*	-38.5
Cc1cc(C)cc(NC(=O)Cn2ncn3c(cc4ccccc43)c2=O)c1	99.0	-3.0	99.0	-21.4	81.6*	-1.1
CCS(=O)(=O)N1CCN(S(=O)(=O)c2ccc3ccccc3c2)CC1	107.0	3.0	107.0	-5.4	100.2	-5.9
COc1ccc2sc(/C=C/c3ccccc3O)[n+](C)c2c1	94.0	19.0	4.0*	.	.	.
CCOc1ccccc1OCCCC(=O)Nc1ccc(Cl)c(S(=O)(=O)N2CCOCC2)c1	.	.	.	19.8	103.1	-6.6
S=c1[nH]c(-c2ccccc2)cn1/N=C/c1ccc(Br)cc1	99.0	-13.0	86.0	2.7	98.3	10.4
CCCCN(Cc1ccccc1)c1ncnc2nc[nH]c12	110.0	13.0	117.0	12.4	104.7	46.9*
COc1ccc(CCN(C)CC(O)COC(c2ccc(F)cc2)c2ccc(F)cc2)cc1OC (stereo not drawn)	101.0	13.0	145.0*	.	113.3	.
COc1cc(C2C(C(=O)OC(C)C)=C(C)Nc3[nH]c(=O)[nH]c(=O)c32)ccc1O (stereo not drawn)	61.0*[inhibitor]	-16.0	70.0*[inhibitor]	-9.5	97.6	-4.2
C=CCn1c(N)c(C(=O)OC(C)(C)C)c2nc3ccccc3nc21	.	.	.	67.3*	.	1.4
CCS(=O)(=O)CCn1c([N+](=O)[O-])cnc1C	84.0	-3.0	-9.0*	-11.6	96.5	11.6
Cc1cc(C)c(CN2CCN(C(=O)Cn3cnc(C(=O)Nc4ccc(C)c(C)c4)n3)CC2)c(C)c1	.	.	.	26.3	95.5	.
COc1cc(/C=C/C=C2/CC/C(=C/C=C/c3ccc(O)c(OC)c3)C2=O)ccc1O	.	.	.	.	35.7*	.
Oc1ccc(Nc2nc(NCC3CCCO3)c3ccccc3n2)cc1 (stereo not drawn)	100.0	15.0	128.0	15.7	.	45.0
Nc1nc(N)c2cc(S(=O)(=O)c3ccc4ccccc4c3)ccc2n1	.	.	.	.	102.2	.
COc1cc(NC(=O)COc2ccccc2Cl)ccc1NC(=O)c1cccs1	101.0	3.0	102.0	9.2	6.8*	9.8
SMILES	MEKK3 PB1 HTS	MEKK2 mut-MEK5	MEKK2 WT-MEK5	Apaf-1 inh	Pemphigus Ab inh	UBC13 polyUb
CNC(=S)N/N=C1\C(=O)c2cccc3cccc1c23	95.0	-3.0	99.0	0.2	107.2	1.9
Cc1oc(-c2cccc(Cl)c2)nc1CN1CCC(C(=O)NCCCN2CC(C)CC(C)C2)CC1 (stereo not drawn)	101.0	18.0	139.0*	8.2	116.7	23.1
CCCCN1C(=O)C2(NNc3ccccc3O2)c2ccccc21 (stereo not drawn)	108.0	20.0	54.0*	13.9	108.9	-23.6
CC(C)NC(=O)c1sc2nc(-c3cccs3)cc(-c3cccs3)c2c1N	99.0	-11.0	83.0	7.7	.	-0.1
CC(=O)C1=C(O)C(=O)N(c2ccc(S(=O)(=O)Nc3nccs3)cc2)C1c1ccc(F)cc1 (stereo not drawn)	98.0	-5.0	99.0	5.2	88.4	-0.3
O=C(O)C1CCN(S(=O)(=O)c2ccc(N3CCOCC3)c([N+](=O)[O-])c2)CC1	103.0	-5.0	96.0	-2.7	101.2	1.1
CCN(CC)c1ccc(NC(=O)CSc2ccsc2[N+](=O)[O-])c(C)c1	99.0	-1.0	98.0	22.2	95.1	-5.9
Cc1ccc(S(=O)(=O)N2CCN(S(=O)(=O)N3CCC(C)CC3)CC2)c(C)c1	101.0	5.0	97.0	4.8	101.5	8.3
O=C(OCc1ccccc1)N1C=CC2CC1c1c(Cl)cccc12 (stereo not drawn)	.	.	.	.	100.2	.
CCCCN(CC)CCCNC(=S)Nc1ccc2nc(N3CCN(CC)CC3)cc(C)c2c1	115.0	16.0	138.0*	16.4	96.8	-1.2
Cc1[nH]n(-c2ccccc2)c(=O)c1C(C[N+](=O)[O-])c1ccc(Cl)cc1 (stereo not drawn)	88.0	-3.0	91.0	88.2*	105.6	-27.3
CC(=O)c1c(C)[nH]c(C(=O)NCc2ccc(Cl)cc2)c1C	.	.	.	.	86.8*	.
COC(=O)C1=C(C)NC2=C(C(=O)CC(c3cccs3)C2)C1c1ccsc1 (stereo not drawn)	101.0	-2.0	99.0	.	96.0	.
O=[N+]([O-])c1ccc(N/N=C/c2sc(N3CCOCC3)nc2-c2ccccc2)c(S(=O)(=O)Nc2ccccc2Cl)c1	91.0	63.0*	.	.	132.3	.
CN1CCN(c2ccc(NC(=S)NC(=O)c3cccc4c(Cl)cccc34)cc2)CC1	101.0	28.0*	170.0*	26.1	107.1	25.9
CN(C)CCCN(C(=O)c1ccc(S(=O)(=O)N(C)C)cc1)c1nc2ccc(F)cc2s1	102.0	13.0	112.0	-16.6	104.0	13.8
CC[C@]12C(=O)N(C)C[C@H]([C@@H]3C(=O)N(Cc4ccccc4)C(=O)[C@@H]31)N2C(=O)c1ccc(Br)cc1	.	.	.	.	104.3	.
COCCCNC(=O)C(=O)Nc1cc2c3c(c1)CCN3C(=O)CC2	103.0	-1.0	100.0	0.4	97.0	-0.7
Nc1cc(N)c(OCC(F)(F)F)cc1OCC(F)(F)F	90.0	-13.0	94.0	83.9*	102.6	-74.0
